# Reference: PubChem BioAssay AID624268 (The Scripps Research Institute Molecular Screening Center, 2012)
# Screen size: about 360,000 compounds; about 1,500 (0.42%) were called active. This is one part of a sample in which actives are shown more often than they occur.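 The calls were made as follows: active = inhibition above a per-plate cutoff of the control wells' mean inhibition plus 3 SD (cut at about 5.5% in these data); inactive = the rest.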
# System: methionyl-tRNA synthetase (Trypanosoma brucei brucei)
# Experiment: T. brucei MetRS inhibitors, primary screen, biochemical, luminescence (AID 624268);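 also: 0% = DMSO wells median and 100% = median of wells with control inhibitor compound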
# Settings: purified T. brucei MetRS, ATP depletion, Kinase-Glo luminescence; at 11.9 µM; hits give high values
# How it was run: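 Test system – parasite MetRS enzyme · Reagent – substrates ATP, L-methionine and bulk Escherichia coli tRNA · Doses – 11.9 µM compound single dose, 0.9% DMSO · Times – 15 min enzyme-compound preincubation, 2 h reaction, 10 min detection, 25 °C · Signal – Kinase-Glo luminescence, ATP depletion format · Controls – DMSO-only wells as low control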
row,SMILES,inhibition
1,COc1ccccc1C(=O)N(Cc1ccc(C)o1)C1CCS(=O)(=O)C1 (configuration not stated),-0.11% (inactive)
2,Cc1cc(O)c(NC(=O)c2ccc(C)c([N+](=O)[O-])c2)cc1C,-1.17% (inactive)
3,O=C(COC(=O)c1ccc(F)cc1F)Nc1ncccn1,0.09% (inactive)
4,O=C(CCCOc1ccc(Cl)cc1Cl)NNC(=O)C1CCC1,1.44% (inactive)
5,CCOC(=O)CC1=CC(=O)Nc2ccccc2N1,-0.37% (inactive)
6,CCN(CC)CCNC(=O)c1ccc(NC(=O)c2c(F)cccc2Cl)cc1,-0.39% (inactive)
7,CCSc1nsc(NC(=O)Nc2cccc(C(C)=O)c2)n1,-0.36% (inactive)
8,O=S(=O)(NCc1ccc(Cl)cc1Cl)c1cccs1,18.5% (active)
9,O=C(NCc1ccco1)c1sc2cccc(F)c2c1Cl,-1.04% (inactive)
10,CCOc1ccc(C(=O)Nc2cc(Cl)ccc2-n2cncn2)cc1OC,-0.61% (inactive)
11,CC(C)NC(=O)c1ccc(Sc2ccccc2)c([N+](=O)[O-])c1,-1.54% (inactive)
12,CCOn1c(=O)c(=O)n(O)c2ccccc21,0.13% (inactive)
13,Cc1ccc2[nH]cc(CCCN3C(=O)c4ccccc4C3=O)c2c1,-0.1% (inactive)
14,Cc1c(CN2CCC(CO)(CCOc3ccccc3)CC2)[nH]c2ccc(Cl)cc12,8.27% (active)
15,CC(C)OCCCNc1ncnc2c1[nH]c1ccc(F)cc12,85.6% (active)
16,COc1ccc(NC(=O)N2CCCC2C(=O)NCc2ccccc2Cl)cc1 (configuration not stated),-0.13% (inactive)
17,CSCCC(NC(=O)c1cc([N+](=O)[O-])cc([N+](=O)[O-])c1)c1nc2ccccc2[nH]1 (configuration not stated),3.68% (inactive)
18,Cc1ccc(C(=O)Nc2ccc(C)c(S(=O)(=O)N(C)C)c2)s1,-0.69% (inactive)
19,CCC(C)[C@H](NC(=O)N1c2ccccc2NC(=O)[C@@H]1C(C)C)C(=O)N[C@@H](Cc1ccccc1)C(=O)O (some centres not stated),-1.81% (inactive)
20,O=c1c(-c2ccc(Cl)cc2)[n+]([O-])c2ccccc2n1OCc1nc2ccccc2[nH]1,-0.49% (inactive)
21,O=C(Nc1ccc(Cl)cc1)N1CCc2[nH]c3ccccc3c2C1,64.1% (active)
22,Cc1ccc(N(C(=O)C(F)(F)F)C(C(=O)NC2CCCCC2)c2ccncc2)cc1C (configuration not stated),-0.39% (inactive)
23,O=C(NCCOc1ccccc1F)Nc1ccc(Br)cc1,2.66% (inactive)

row,SMILES,inhibition
1,O=C(O)c1ccc(NS(=O)(=O)c2ccc3c(c2)C(=O)c2cc(S(=O)(=O)Nc4ccc(C(=O)O)cc4)ccc2-3)cc1,5.69% (active)
2,CCOC(=O)C1CCN(S(=O)(=O)c2c(C)noc2C)CC1,-0.02% (inactive)
3,CSc1ccc(S(=O)(=O)NCc2ccc(Cl)cc2)cc1,-1.21% (inactive)
4,CCOc1ccc2c(c1)c(=O)c(S(=O)(=O)c1ccc(C)cc1)cn2CC,-0.11% (inactive)
5,c1ccc(CCc2ccccn2)cc1,-0.47% (inactive)
6,Cc1csc(/N=C/N(C)C)c1C#N,-0.21% (inactive)
7,CN(C(=O)CSc1nnc(-c2ccc3c(c2)OCO3)o1)C1CCS(=O)(=O)C1 (configuration not stated),-0.28% (inactive)
8,Cc1cc(Nc2cccc(F)c2)n2ncnc2n1,0.76% (inactive)
9,OC(c1ccc(Cl)c(F)c1)c1ncc(-c2ccccc2Cl)[nH]1 (configuration not stated),0.44% (inactive)
10,O=S(=O)(c1ccccc1)c1nc(-c2ccccc2)oc1NCCCN1CCOCC1,0.27% (inactive)
11,CC(Oc1ccccc1F)C(=O)NN (configuration not stated),-0.07% (inactive)
12,Clc1ccc(-c2cc(C3CCNCC3)[nH]n2)c(Cl)c1,39.1% (active)
13,CC(C)NC(=O)CSc1ccccc1C(=O)NCc1ccc2c(c1)OCO2,-0.69% (inactive)
14,Cc1ccc(-c2csc(C(C#N)=C(O)CN3CCN(C(=O)c4ccco4)CC3)n2)cc1,-0.54% (inactive)
15,COc1ccc(NC(=O)C(NC(C)=O)C(=O)NCc2ccccc2Cl)cc1 (configuration not stated),7.6% (active)
16,Cc1ccc(S(=O)(=O)c2c[nH]c3ccc(Cl)cc3c2=O)cc1,40.4% (active)
17,CNC[C@@H]1Oc2c(NS(C)(=O)=O)cccc2C(=O)N([C@@H](C)CO)C[C@H]1C,-0.2% (inactive)
18,Nc1ccccc1Sc1cc(Cl)nnc1Cl,1.75% (inactive)
19,Cc1cccc(N=Nc2c(O)[nH]c3ccc(F)cc23)c1,0.2% (inactive)
20,CCOC(=O)c1ccc2[nH]c(C)c(CN3CCN(C)CC3)c(=O)c2c1,-0.39% (inactive)
21,O=C1COc2ccc(C(=O)COC(=O)C3CC(O)CN3S(=O)(=O)c3ccc(Cl)cc3)cc2N1 (configuration not stated),0.64% (inactive)
22,COc1ccc(OCC(O)CNC(=O)Nc2ccc(Cl)cc2)cc1 (configuration not stated),60.1% (active)
23,OCCC1CN(Cc2cccn2-c2nccs2)CCN1CCc1ccccc1 (configuration not stated),-0.69% (inactive)

row,SMILES,inhibition
1,O=S(=O)(NCCc1ccc(Cl)cc1)c1cccs1,0.22% (inactive)
2,Cc1cccc(N2CCN(C(c3ccc(N(C)C)cc3)c3nnnn3C(C)(C)C)CC2)c1C (configuration not stated),-1.18% (inactive)
3,NS(=O)(=O)c1ccc(CCNC(=O)Nc2ccc(Cl)cc2)cc1,26.5% (active)
4,O=C(Nc1ccc(N2CCOCC2)cc1)c1cccc2c(-c3ccc(F)c(F)c3)coc12,-0.14% (inactive)
5,CCc1ccc(NC(=O)N2CCc3ccccc3C2)cc1,-0.43% (inactive)
6,O=C(NNC(=O)c1ccc(-n2cncn2)c([N+](=O)[O-])c1)c1ccccc1,17.1% (active)
7,CCCOn1c(-n2nc(C)cc2C)nc2ccccc2c1=O,-0.74% (inactive)
8,Cc1cc(/C=N/n2cnnc2)c(C)n1-c1ccc2ncccc2c1,0.03% (inactive)
9,Cc1ccccc1OCC(=O)NNC(=O)c1cc(S(=O)(=O)N(C)C)ccc1N1CCCC1,-0.26% (inactive)
10,OC(c1ccc(Cl)cc1)c1ncc(-c2ccc(Cl)cc2)[nH]1 (configuration not stated),2.49% (inactive)
11,O=C(NNS(=O)(=O)c1ccc(F)cc1)C1CCCCC1,-0.24% (inactive)
12,Cc1ccc(O)c(CNc2nc3ccccc3[nH]2)c1,72.6% (active)
13,O=C(Cn1c(-c2cscn2)nc2ccccc21)Nc1ccc(Cl)cc1,4.33% (inactive)
14,COc1ccc(CCNC(=O)C2CC3Cn4c(nc5cc(C)c(C)cc54)C3N2C)cc1 (configuration not stated),0.64% (inactive)
15,CN1CCCN(C(=O)C2CCCCC2)CC1,-0.59% (inactive)
16,CCN=c1sc(C(=O)Nc2ccccc2)c(C)n1CC,0.54% (inactive)
17,CCN(CC)C(=O)C(=O)c1cn(CC(=O)NCc2ccc3c(c2)OCO3)c2ccccc12,60.8% (active)
18,COCCNC(=O)CN1C(=O)CSc2ncccc21,0.04% (inactive)
19,COc1ccc(CCNC(=O)CCc2ccccc2O)cc1OC,-0.3% (inactive)
20,Cc1nn(C)c(Oc2ccc(Cl)cc2)c1C=O,-0.76% (inactive)
21,O=C(c1cccs1)C1C(c2ccc(Br)cc2)NC(=S)NC1(O)C(F)(F)F (configuration not stated),0.24% (inactive)
22,O=C(CC(O)(C(F)(F)F)C(F)(F)F)Nc1ccc(Cl)c(Cl)c1,1.83% (inactive)
23,CC(=O)Nc1ccc(NC(=S)NC(=O)c2ccc([N+](=O)[O-])c(C)c2)cc1,-0.17% (inactive)

row,SMILES,inhibition
1,O=C(c1ccc(N2CCCC2=O)cc1)N1CCN(c2ccc(C(F)(F)F)cc2[N+](=O)[O-])CC1,-0.05% (inactive)
2,CC(C)CNC(=O)C1CCCN(S(=O)(=O)c2ccc(-n3cnnn3)cc2)C1 (configuration not stated),-0.29% (inactive)
3,O=C(O)C1CCN(c2ccc([N+](=O)[O-])cc2[N+](=O)[O-])CC1,0.21% (inactive)
4,COc1ccc2[nH]c3nc(SCC(=O)NC4CC4)nnc3c2c1,0.12% (inactive)
5,O=C(CSCC(=O)Nc1cccc([N+](=O)[O-])c1)Nc1ccccc1,8.16% (active)
6,CCOc1cc(NC(=S)NCCCN(C)C)c(OCC)cc1NC(=O)C1CC1,-0.32% (inactive)
7,O=C(COc1ccccc1F)NNC(=O)c1ccc(N2CCCCC2)c([N+](=O)[O-])c1,-0.55% (inactive)
8,Cc1ccc(NCc2n[nH]c(=S)n2-c2ccccc2)cc1Cl,-0.41% (inactive)
9,CCN1CCN(c2ccc([N+](=O)[O-])cc2C(=O)c2ccc(Cl)cc2)CC1,-0.26% (inactive)
10,COc1ccc(CNC(=O)C(C)NCc2ccccc2Cl)cc1 (configuration not stated),-0.92% (inactive)
11,CCN(CC)S(=O)(=O)c1ccc2nc(COC(=O)c3n[nH]c4ccccc34)[nH]c2c1,-0.9% (inactive)
12,O=C(O)c1cccnc1Sc1ncnc2sc3c(c12)CCC3,-0.25% (inactive)
13,Cc1ccc2[nH]c(=O)c(CN3CCCCC3)c(-c3ccccc3)c2c1,2.15% (inactive)
14,O=C(Cc1ccc(S(=O)(=O)N2CCOCC2)s1)NCCOc1ccccc1F,-0.22% (inactive)
15,Clc1ccccc1SCc1nc2ccccc2[nH]1,7.72% (active)
16,Cc1ccc(C)c2[nH]c(=O)c(CCNC(=O)CC(C)C)cc12,0.44% (inactive)
17,CC1(C)CC(=O)C=C(c2cccc3c2Oc2ccccc2S3)C1,-0.11% (inactive)
18,O=C(CC(=O)Nc1ccc(Cl)c(Cl)c1)N/N=C/c1ccc(O)cc1,10.6% (active)
19,Cc1ccc(S(=O)(=O)N(C)C)cc1NC(=O)c1ccccc1Br,-0.6% (inactive)
20,Cn1c(NN)nc2sc3c(c2c1=O)CCC3,-0.59% (inactive)
21,C#CCNC(=O)C[C@@H]1C[C@@]2(C(=O)OCC)CCCC=C2N(Cc2ccco2)C1=O,-0.95% (inactive)
22,CC1CN(S(=O)(=O)c2cccc(C(F)(F)F)c2)CN1C(=O)N1CCOCC1 (configuration not stated),-0.97% (inactive)
23,Cc1ccc(CNC(=O)CSc2nnc3c(n2)[nH]c2ccc(F)cc23)cc1,15.6% (active)
